Tested on: Fibroblast
Test: Multiplex assay against human fibroblast
Assay type: toxicity, cell-based
Procedure, shortened: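 Cells were classed with CellPathfinder machine-learning gating, first as Hoechst high-intensity objects or normal cells, then (normal cells) as healthy, pyknosed or fragmented nuclei, and finally (pyknosed cells) as mitotic or apoptotic. Staining of live cells at seeding used Hoechst33342, BioTracker Green Microtubule Cytoskeleton Dye, MitoTracker Red and Annexin V Alexa Fluor 680, with imaging on a CQ1 microscope at 37°C and 5% CO2 after compound addition. Tubulin, mitochondrial-mass and membrane-permeability phenotypes are per cents of healthy-nucleus cells.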

[1] = 12 h, 1 µM, compound concentration 1 uM, replicate 1
[2] = 12 h, 1 µM, compound concentration 1 uM, replicate 2
[3] = 12 h, 10 µM, compound concentration 10 uM, replicate 1
[4] = 12 h, 10 µM, compound concentration 10 uM, replicate 2
[5] = 24 h, 1 µM, compound concentration 1 uM, replicate 1
[6] = 24 h, 1 µM, compound concentration 1 uM, replicate 2
[7] = 24 h, 10 µM, compound concentration 10 uM, replicate 1
[8] = 24 h, 10 µM, compound concentration 10 uM, replicate 2
[9] = 48 h, 1 µM, compound concentration 1 uM, replicate 1
[10] = 48 h, 1 µM, compound concentration 1 uM, replicate 2
[11] = 48 h, 10 µM, compound concentration 10 uM, replicate 1
[12] = 48 h, 10 µM, compound concentration 10 uM, replicate 2

CCCC(CCC)C(=O)O [VALPROIC ACID]
Population Apoptotic (%) [1]: 42% | Population Fragmented Nuclei (%) [1]: 13% | Population Healthy Nuclei (%) [1]: 65% | Population Hoechst High Intensity Objects (%) [1]: 3% | Population Membrane Permeable-Phenotype (%) [1]: 2% | Population Mitochondria Different-Phenotype (%) [1]: 2% | Population Mitotic Cells (%) [1]: 57% | Population Normal (%) [1]: 96% | Population Pyknosed Nuclei (%) [1]: 21% | Population Tubulin-Different-Phenotype (%) [1]: 27% | Population Apoptotic (%) [2]: 57% | Population Fragmented Nuclei (%) [2]: 20% | Population Healthy Nuclei (%) [2]: 47% | Population Hoechst High Intensity Objects (%) [2]: 8% | Population Membrane Permeable-Phenotype (%) [2]: 10% | Population Mitochondria Different-Phenotype (%) [2]: 14% | Population Mitotic Cells (%) [2]: 42% | Population Normal (%) [2]: 91% | Population Pyknosed Nuclei (%) [2]: 31% | Population Tubulin-Different-Phenotype (%) [2]: 49% | Population Apoptotic (%) [3]: 30% | Population Fragmented Nuclei (%) [3]: 29% | Population Healthy Nuclei (%) [3]: 60% | Population Hoechst High Intensity Objects (%) [3]: 4% | Population Membrane Permeable-Phenotype (%) [3]: 1% | Population Mitochondria Different-Phenotype (%) [3]: 3% | Population Mitotic Cells (%) [3]: 70% | Population Normal (%) [3]: 95% | Population Pyknosed Nuclei (%) [3]: 9% | Population Tubulin-Different-Phenotype (%) [3]: 16% | Population Apoptotic (%) [4]: 43% | Population Fragmented Nuclei (%) [4]: 16% | Population Healthy Nuclei (%) [4]: 53% | Population Hoechst High Intensity Objects (%) [4]: 2% | Population Membrane Permeable-Phenotype (%) [4]: 4% | Population Mitochondria Different-Phenotype (%) [4]: 8% | Population Mitotic Cells (%) [4]: 56% | Population Normal (%) [4]: 97% | Population Pyknosed Nuclei (%) [4]: 30% | Population Tubulin-Different-Phenotype (%) [4]: 41% | Population Apoptotic (%) [5]: 42% | Population Fragmented Nuclei (%) [5]: 11% | Population Healthy Nuclei (%) [5]: 69% | Population Hoechst High Intensity Objects (%) [5]: 5% | Population Membrane Permeable-Phenotype (%) [5]: 1% | Population Mitochondria Different-Phenotype (%) [5]: 2% | Population Mitotic Cells (%) [5]: 57% | Population Normal (%) [5]: 95% | Population Pyknosed Nuclei (%) [5]: 19% | Population Tubulin-Different-Phenotype (%) [5]: 22% | Population Apoptotic (%) [6]: 48% | Population Fragmented Nuclei (%) [6]: 22% | Population Healthy Nuclei (%) [6]: 53% | Population Hoechst High Intensity Objects (%) [6]: 7% | Population Membrane Permeable-Phenotype (%) [6]: 3% | Population Mitochondria Different-Phenotype (%) [6]: 7% | Population Mitotic Cells (%) [6]: 51% | Population Normal (%) [6]: 92% | Population Pyknosed Nuclei (%) [6]: 24% | Population Tubulin-Different-Phenotype (%) [6]: 54% | Population Apoptotic (%) [7]: 50% | Population Fragmented Nuclei (%) [7]: 27% | Population Healthy Nuclei (%) [7]: 66% | Population Hoechst High Intensity Objects (%) [7]: 6% | Population Membrane Permeable-Phenotype (%) [7]: 0% | Population Mitochondria Different-Phenotype (%) [7]: 1% | Population Mitotic Cells (%) [7]: 50% | Population Normal (%) [7]: 93% | Population Pyknosed Nuclei (%) [7]: 5% | Population Tubulin-Different-Phenotype (%) [7]: 21% | Population Apoptotic (%) [8]: 38% | Population Fragmented Nuclei (%) [8]: 30% | Population Healthy Nuclei (%) [8]: 46% | Population Hoechst High Intensity Objects (%) [8]: 3% | Population Membrane Permeable-Phenotype (%) [8]: 5% | Population Mitochondria Different-Phenotype (%) [8]: 4% | Population Mitotic Cells (%) [8]: 61% | Population Normal (%) [8]: 96% | Population Pyknosed Nuclei (%) [8]: 23% | Population Tubulin-Different-Phenotype (%) [8]: 41% | Population Apoptotic (%) [9]: 55% | Population Fragmented Nuclei (%) [9]: 18% | Population Healthy Nuclei (%) [9]: 66% | Population Hoechst High Intensity Objects (%) [9]: 7% | Population Membrane Permeable-Phenotype (%) [9]: 0% | Population Mitochondria Different-Phenotype (%) [9]: 1% | Population Mitotic Cells (%) [9]: 44% | Population Normal (%) [9]: 92% | Population Pyknosed Nuclei (%) [9]: 14% | Population Tubulin-Different-Phenotype (%) [9]: 19% | Population Apoptotic (%) [10]: 48% | Population Fragmented Nuclei (%) [10]: 36% | Population Healthy Nuclei (%) [10]: 44% | Population Membrane Permeable-Phenotype (%) [10]: 4% | Population Mitochondria Different-Phenotype (%) [10]: 7% | Population Mitotic Cells (%) [10]: 51% | Population Pyknosed Nuclei (%) [10]: 19% | Population Tubulin-Different-Phenotype (%) [10]: 55% | Population Apoptotic (%) [11]: 60% | Population Fragmented Nuclei (%) [11]: 30% | Population Healthy Nuclei (%) [11]: 60% | Population Hoechst High Intensity Objects (%) [11]: 1% | Population Membrane Permeable-Phenotype (%) [11]: 0% | Population Mitochondria Different-Phenotype (%) [11]: 1% | Population Mitotic Cells (%) [11]: 40% | Population Normal (%) [11]: 98% | Population Pyknosed Nuclei (%) [11]: 8% | Population Tubulin-Different-Phenotype (%) [11]: 18% | Population Fragmented Nuclei (%) [12]: 33% | Population Healthy Nuclei (%) [12]: 51% | Population Hoechst High Intensity Objects (%) [12]: 5% | Population Membrane Permeable-Phenotype (%) [12]: 6% | Population Mitochondria Different-Phenotype (%) [12]: 5% | Population Mitotic Cells (%) [12]: 39% | Population Normal (%) [12]: 94% | Population Pyknosed Nuclei (%) [12]: 15% | Population Tubulin-Different-Phenotype (%) [12]: 46%

Reference: ChEMBL document CHEMBL5058577, “EUbOPEN Chemogenomics Library 2 (Multiplex)” (2022)
